Experiments:
Type in all cases: functional
Stomoxys calcitrans [1] = test: In vitro insecticidal activity in bovine serum against adult stable fly
Method in brief: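 Twenty chilled 5-day-old hungry adult Stomoxys calcitrans in covered petri dish exposed to compound in bovine serum on saturated dental wick, incubated 24 or 48 h.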

Calliphoridae [2] = test: In vitro insecticidal activity in bovine serum against Blowfly larvae
Method in brief: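 In vitro bait: ~50 first-instar blowflies placed on dental wick saturated with compound in bovine serum, in loosely plugged tube, 27 °C, 55% RH, under fluorescent light, 24 h.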

Stomoxys calcitrans [3] = test: Mortality percentage on day 6 in Adult stable flies after their exposure to sera for 48 hours, from the cattle, administered with the compound at 5 mg/kg
Method in brief: (§1)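 Calves given single intraruminal 5 mg/kg in 5 mL PEG-200, with vehicle and untreated controls; serum collected daily and fed on saturated dental wick to adult stable flies (20/dish) or ~50 first-instar blowflies; % mortality read after 48 h exposure.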

Stomoxys calcitrans [4] = test: Mortality percentage on day 7 in Adult stable flies after their exposure to sera for 24 hours, from the cattle, administered with the compound at 5 mg/kg
Method in brief: (§2)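 Calves given single intraruminal 5 mg/kg in 5 mL PEG-200 (two treated, one vehicle, one untreated). Blood taken pre-dose, 2, 5, 24 h, then daily; serum on saturated dental wick fed to adult stable flies (20/dish) or ~50 first-instar blowflies (27 °C, 55% RH); % mortality after 24 h exposure.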

Stomoxys calcitrans [5] = test: In vitro insecticidal activity against adult stable fly in serum collected from calves administered with 0.50 mg/kg; conditions: dose 0.5 mg/kg
Stomoxys calcitrans [6] = test: In vitro insecticidal activity against adult stable fly in serum collected from calves administered with 0.75 mg/kg
Stomoxys calcitrans [7] = test: In vitro insecticidal activity against adult stable fly in serum collected from calves administered with 1.50 mg/kg; conditions: dose 1.5 mg/kg
Stomoxys calcitrans [8] = test: In vitro insecticidal activity against adult stable fly in serum collected from calves administered with 1 mg/kg
Stomoxys calcitrans [9] = test: In vivo insecticidal activity against adult stable fly in serum collected from calves administered with 0.50 mg/kg; conditions: dose 0.5 mg/kg
Stomoxys calcitrans [10] = test: In vivo insecticidal activity against adult stable fly in serum collected from calves administered with 0.75 mg/kg
Stomoxys calcitrans [11] = test: In vivo insecticidal activity against adult stable fly in serum collected from calves administered with 1.0 mg/kg
Stomoxys calcitrans [12] = test: In vivo insecticidal activity against adult stable fly in serum collected from calves administered with 1.50 mg/kg; conditions: dose 1.5 mg/kg
Stomoxys calcitrans [13] = test: Mortality percentage after on day 2 in Adult stable flies after their exposure to sera for 24 hours, from the cattle, administered with the compound at 5 mg/kg; method in brief: as §2
Stomoxys calcitrans [14] = test: Mortality percentage on 0 day in Adult stable flies after their exposure to sera for 24 hours, from the cattle, administered with the compound at 5 mg/kg; method in brief: as §2
Stomoxys calcitrans [15] = test: Mortality percentage on 1 day in Adult stable flies after their exposure to sera for 24 hours, from the cattle, administered with the compound at 5 mg/kg; method in brief: as §2
Stomoxys calcitrans [16] = test: Mortality percentage on day 3 in Adult stable flies after their exposure to sera for 24 hours, from the cattle, administered with the compound at 5 mg/kg; method in brief: as §2
Stomoxys calcitrans [17] = test: Mortality percentage on day 3 in Adult stable flies after their exposure to sera for 48 hours, from the cattle, administered with the compound at 5 mg/kg; method in brief: as §1
Stomoxys calcitrans [18] = test: Mortality percentage on day 5 in Adult stable flies after their exposure to sera for 24 hours, from the cattle, administered with the compound at 5 mg/kg; method in brief: as §2
Stomoxys calcitrans [19] = test: Mortality percentage on day 6 in Adult stable flies after their exposure to sera for 24 hours, from the cattle, administered with the compound at 5 mg/kg; method in brief: as §2
Calliphoridae [20] = test: Mortality percentage on day 7 in Blowfly larvae after their exposure to sera for 24 hours, from the cattle administered with the compound at 5 mg/kg; method in brief: as §2
Calliphoridae [21] = test: In vivo insecticidal activity against Larval blowfly from calves administered with 0.50 mg/kg; conditions: dose 0.5 mg/kg
Method in brief: (§3)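 Calves dosed daily intraruminally through implanted rumen tube with diketone in 5 mL PEG-200 (vehicle and untreated controls). Daily serum fed on saturated dental wick to ~50 first-instar blowflies, 27 °C, 55% RH; mortality after 48 h (24 h where noted); day of onset of ≥50% mortality recorded.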

Calliphoridae [22] = test: In vivo insecticidal activity against Larval blowfly from calves administered with 0.75 mg/kg; method in brief: as §3
Calliphoridae [23] = test: In vivo insecticidal activity against Larval blowfly from calves administered with 1.0 mg/kg; method in brief: as §3
Calliphoridae [24] = test: In vivo insecticidal activity against Larval blowfly from calves administered with 1.50 mg/kg; conditions: dose 1.5 mg/kg; method in brief: as §3
Calliphoridae [25] = test: Mortality percentage on day 0 in Blowfly larvae after their exposure to sera for 24 hours, from the cattle administered with the compound at 5 mg/kg; method in brief: as §2
Calliphoridae [26] = test: Mortality percentage on day 2 in Blowfly larvae after their exposure to sera for 24 hours, from the cattle administered with the compound at 5 mg/kg; method in brief: as §2
Calliphoridae [27] = test: Mortality percentage on day 3 in Blowfly larvae after their exposure to sera for 24 hours, from the cattle administered with the compound at 5 mg/kg; method in brief: as §2
Calliphoridae [28] = test: Mortality percentage on day 3 in Blowfly larvae after their exposure to sera for 48 hours, from the cattle administered with the compound at 5 mg/kg; method in brief: as §1
Calliphoridae [29] = test: Mortality percentage on day 4 in Blowfly larvae after their exposure to sera for 24 hours, from the cattle administered with the compound at 5 mg/kg; method in brief: as §2
Calliphoridae [30] = test: Mortality percentage on day 4 in Blowfly larvae after their exposure to sera for 48 hours, from the cattle administered with the compound at 5 mg/kg; method in brief: as §1
Calliphoridae [31] = test: Mortality percentage on day 5 in Blowfly larvae after their exposure to sera for 24 hours, from the cattle administered with the compound at 5 mg/kg; method in brief: as §2
Calliphoridae [32] = test: Mortality percentage on day 5 in Blowfly larvae after their exposure to sera for 48 hours, from the cattle administered with the compound at 5 mg/kg; method in brief: as §1
Calliphoridae [33] = test: Mortality percentage on day 6 in Blowfly larvae after their exposure to sera for 24 hours, from the cattle administered with the compound at 5 mg/kg; method in brief: as §2
Calliphoridae [34] = test: Mortality percentage on day 6 in Blowfly larvae after their exposure to sera for 48 hours, from the cattle administered with the compound at 5 mg/kg; method in brief: as §1
Stomoxys calcitrans [35] = test: Mortality percentage on day 5 in Adult stable flies after their exposure to sera for 48 hours, from the cattle, administered with the compound at 5 mg/kg; method in brief: as §1
Calliphoridae [36] = test: Mortality percentage on day 1 in Blowfly larvae after their exposure to sera for 24 hours, from the cattle administered with the compound at 5 mg/kg; method in brief: as §2
Stomoxys calcitrans [37] = test: In vitro insecticidal activity against adult stable fly in serum collected from calves administered with 1.00 mg/kg
Stomoxys calcitrans [38] = test: In vitro insecticidal activity against adult stable fly in serum collected from calves administered with 0.35 mg/kg
Stomoxys calcitrans [39] = test: In vivo insecticidal activity against adult stable fly in serum collected from calves administered with 1 mg/kg
Calliphoridae [40] = test: In vivo insecticidal activity against Larval blowfly from calves administered with 0.20 mg/kg; conditions: dose 0.2 mg/kg; method in brief: as §3

## O=C(/C=C(\[O-])c1ccc(C(F)(F)F)cc1)C(F)(F)C(F)(F)C(F)(F)F.[Na+]
Stomoxys calcitrans [1]
  Lowest effective concentration: 30 p.p.m.
Calliphoridae [2]
  Lowest effective concentration: 35 p.p.m.

## O=C(/C=C(\[O-])c1cccc(C(F)(F)F)c1)C(F)(F)C(F)(F)C(F)(F)F.[Na+]
Stomoxys calcitrans [1]
  Lowest effective concentration: 35 p.p.m.
Calliphoridae [2]
  Lowest effective concentration: 40 p.p.m.

## O=C(/C=C(\[O-])c1cc(Cl)cc(Cl)c1)C(F)(F)C(F)(F)F.[Na+]
Stomoxys calcitrans [3]
  mortality at 5 mg/kg: 30%
Stomoxys calcitrans [4]
  mortality at 5 mg/kg: 10%
Stomoxys calcitrans [1]
  Lowest effective concentration: 20 p.p.m.
Stomoxys calcitrans [5]
  Activity: 6 day of onset
Stomoxys calcitrans [6]
  Activity: 4 day of onset
Stomoxys calcitrans [7]
  Activity: 2 day of onset
Stomoxys calcitrans [8]
  Activity: 3 day of onset
Stomoxys calcitrans [9]
  Activity: 6 day of onset
Stomoxys calcitrans [10]
  Activity: 4 day of onset
Stomoxys calcitrans [11]
  Activity: 3 day of onset
Stomoxys calcitrans [12]
  Activity: 2 day of onset
Stomoxys calcitrans [13]
  mortality at 5 mg/kg: 55%
Stomoxys calcitrans [14]
  mortality at 5 mg/kg: 0%
Stomoxys calcitrans [15]
  mortality at 5 mg/kg: 20%
Stomoxys calcitrans [16]
  mortality at 5 mg/kg: 45%
Stomoxys calcitrans [17]
  mortality at 5 mg/kg: 100%
Stomoxys calcitrans [18]
  mortality at 5 mg/kg: 0%
Stomoxys calcitrans [19]
  mortality at 5 mg/kg: 0%
Calliphoridae [20]
  mortality at 5 mg/kg: 0%
Calliphoridae [21]
  Activity: 6 day of onset
Calliphoridae [22]
  Activity: 4 day of onset
Calliphoridae [23]
  Activity: 5 day of onset
Calliphoridae [24]
  Activity: 2 day of onset
Calliphoridae [25]
  mortality at 5 mg/kg: 0%
Calliphoridae [26]
  mortality at 5 mg/kg: 0%
Calliphoridae [27]
  mortality at 5 mg/kg: 0%
Calliphoridae [28]
  mortality at 5 mg/kg: 100%
Calliphoridae [29]
  mortality at 5 mg/kg: 0%
Calliphoridae [30]
  mortality at 5 mg/kg: 50%
Calliphoridae [31]
  mortality at 5 mg/kg: 0%
Calliphoridae [32]
  mortality at 5 mg/kg: 0%
Calliphoridae [33]
  mortality at 5 mg/kg: 0%
Calliphoridae [34]
  mortality at 5 mg/kg: 0%
Calliphoridae [2]
  Lowest effective concentration: 40 p.p.m.
Stomoxys calcitrans [35]
  mortality at 5 mg/kg: 80%
Calliphoridae [36]
  mortality at 5 mg/kg: 0%

## O=C(/C=C(\[O-])c1ccc(Cl)cc1)C(F)(F)C(F)(F)C(F)(F)F.[Na+]
Stomoxys calcitrans [1]
  Lowest effective concentration: 25 p.p.m.
Calliphoridae [2]
  Lowest effective concentration: 50 p.p.m.

## O=C(/C=C(\[O-])c1ccc(F)c(F)c1)C(F)(F)C(F)(F)C(F)(F)F.[Na+]
Stomoxys calcitrans [1]
  Lowest effective concentration: 25 p.p.m.
Calliphoridae [2]
  Lowest effective concentration: 30 p.p.m.

## CC[C@H](C)[C@H]1O[C@]2(C=C[C@@H]1C)C[C@@H]1C[C@@H](C/C=C(\C)[C@@H](O[C@H]3C[C@H](OC)[C@@H](O[C@H]4C[C@H](OC)[C@@H](O)[C@H](C)O4)[C@H](C)O3)[C@@H](C)/C=C/C=C3\CO[C@@H]4[C@H](O)C(C)=C[C@@H](C(=O)O1)[C@]34O)O2 [ABAMECTIN COMPONENT B1A]
Stomoxys calcitrans [1]
  Lowest effective concentration: 10 p.p.m.
Calliphoridae [2]
  Lowest effective concentration: 0.5 p.p.m.

## O=C(/C=C(\[O-])c1ccc(Cl)c(Cl)c1)C(F)(F)C(F)(F)C(F)(F)F.[Na+]
Stomoxys calcitrans [1]
  Lowest effective concentration: 25 p.p.m.
Calliphoridae [2]
  Lowest effective concentration: 30 p.p.m.

## CNC(=O)Oc1cccc2c1OC(C)(C)C2 [CARBOFURAN]
Stomoxys calcitrans [1]
  Lowest effective concentration: 1 p.p.m.
Calliphoridae [2]
  Lowest effective concentration: 5 p.p.m.

## O=C(/C=C(\[O-])c1cc(Cl)cc(Cl)c1)C(F)(F)F.[Na+]
Stomoxys calcitrans [1]
  Lowest effective concentration: 25 p.p.m.
Calliphoridae [2]
  Lowest effective concentration: 20 p.p.m.

## O=C(/C=C(\[O-])c1cc(Cl)cc(Cl)c1)C(F)(F)C(F)F.[Na+]
Stomoxys calcitrans [1]
  Lowest effective concentration: 20 p.p.m.
Stomoxys calcitrans [37]
  Activity: 5 day of onset
Calliphoridae [2]
  Lowest effective concentration: 25 p.p.m.

## O=C(/C=C(\[O-])c1cc(Br)cc(Br)c1)C(F)(F)C(F)(F)C(F)(F)F.[Na+]
Stomoxys calcitrans [1]
  Lowest effective concentration: 25 p.p.m.
Calliphoridae [2]
  Lowest effective concentration: 25 p.p.m.

## O=C(/C=C(\[O-])c1cc(Cl)cc(Cl)c1)C(F)(F)C(F)(F)C(F)(F)F.[Na+]
Stomoxys calcitrans [1]
  Lowest effective concentration: 25 p.p.m.
Stomoxys calcitrans [38]
  Activity: 9 day of onset
Stomoxys calcitrans [5]
  Activity: 4 day of onset
Stomoxys calcitrans [37]
  Activity: 3 day of onset
Stomoxys calcitrans [9]
  Activity: 4 day of onset
Stomoxys calcitrans [39]
  Activity: 3 day of onset
Calliphoridae [21]
  Activity: 8 day of onset
Calliphoridae [2]
  Lowest effective concentration: 15 p.p.m.
Calliphoridae [40]
  Activity: 5 day of onset

## Cc1c(COC(=O)C2C(/C=C(\Cl)C(F)(F)F)C2(C)C)cccc1-c1ccccc1 (stereo not drawn)
Stomoxys calcitrans [1]
  Lowest effective concentration: 25 p.p.m.
Calliphoridae [2]
  Lowest effective concentration: 5 p.p.m.

Reference: ChEMBL document CHEMBL1124591, “Polyfluoro 1,3-diketones as systemic insecticides” (1989)
